Reference: ChEMBL document CHEMBL4346709, “Design and Optimization Leading to an Orally Active TTK Protein Kinase Inhibitor with Robust Single Agent Efficacy” (J Med Chem, 2019)
Calls of active or inactive are those of the source. The rule behind the calls is not given here.

Tests used:
LRRK2 = LRRK2 (Homo sapiens, UniProt Q5S007); assay: Inhibition of recombinant human GST-tagged LRRK2 catalytic domain (970 to 2527 residues) expressed in baculovirus expression system at 3 uM using LRRKtide as substrate measured after 1 hr by Alexa fluor-647 ADP tracer-based ADAPTA assay relative to control; conditions: probe LRRKtide
Chain of LRRK2 (Q5S007 whole entry, the tested form may be a part): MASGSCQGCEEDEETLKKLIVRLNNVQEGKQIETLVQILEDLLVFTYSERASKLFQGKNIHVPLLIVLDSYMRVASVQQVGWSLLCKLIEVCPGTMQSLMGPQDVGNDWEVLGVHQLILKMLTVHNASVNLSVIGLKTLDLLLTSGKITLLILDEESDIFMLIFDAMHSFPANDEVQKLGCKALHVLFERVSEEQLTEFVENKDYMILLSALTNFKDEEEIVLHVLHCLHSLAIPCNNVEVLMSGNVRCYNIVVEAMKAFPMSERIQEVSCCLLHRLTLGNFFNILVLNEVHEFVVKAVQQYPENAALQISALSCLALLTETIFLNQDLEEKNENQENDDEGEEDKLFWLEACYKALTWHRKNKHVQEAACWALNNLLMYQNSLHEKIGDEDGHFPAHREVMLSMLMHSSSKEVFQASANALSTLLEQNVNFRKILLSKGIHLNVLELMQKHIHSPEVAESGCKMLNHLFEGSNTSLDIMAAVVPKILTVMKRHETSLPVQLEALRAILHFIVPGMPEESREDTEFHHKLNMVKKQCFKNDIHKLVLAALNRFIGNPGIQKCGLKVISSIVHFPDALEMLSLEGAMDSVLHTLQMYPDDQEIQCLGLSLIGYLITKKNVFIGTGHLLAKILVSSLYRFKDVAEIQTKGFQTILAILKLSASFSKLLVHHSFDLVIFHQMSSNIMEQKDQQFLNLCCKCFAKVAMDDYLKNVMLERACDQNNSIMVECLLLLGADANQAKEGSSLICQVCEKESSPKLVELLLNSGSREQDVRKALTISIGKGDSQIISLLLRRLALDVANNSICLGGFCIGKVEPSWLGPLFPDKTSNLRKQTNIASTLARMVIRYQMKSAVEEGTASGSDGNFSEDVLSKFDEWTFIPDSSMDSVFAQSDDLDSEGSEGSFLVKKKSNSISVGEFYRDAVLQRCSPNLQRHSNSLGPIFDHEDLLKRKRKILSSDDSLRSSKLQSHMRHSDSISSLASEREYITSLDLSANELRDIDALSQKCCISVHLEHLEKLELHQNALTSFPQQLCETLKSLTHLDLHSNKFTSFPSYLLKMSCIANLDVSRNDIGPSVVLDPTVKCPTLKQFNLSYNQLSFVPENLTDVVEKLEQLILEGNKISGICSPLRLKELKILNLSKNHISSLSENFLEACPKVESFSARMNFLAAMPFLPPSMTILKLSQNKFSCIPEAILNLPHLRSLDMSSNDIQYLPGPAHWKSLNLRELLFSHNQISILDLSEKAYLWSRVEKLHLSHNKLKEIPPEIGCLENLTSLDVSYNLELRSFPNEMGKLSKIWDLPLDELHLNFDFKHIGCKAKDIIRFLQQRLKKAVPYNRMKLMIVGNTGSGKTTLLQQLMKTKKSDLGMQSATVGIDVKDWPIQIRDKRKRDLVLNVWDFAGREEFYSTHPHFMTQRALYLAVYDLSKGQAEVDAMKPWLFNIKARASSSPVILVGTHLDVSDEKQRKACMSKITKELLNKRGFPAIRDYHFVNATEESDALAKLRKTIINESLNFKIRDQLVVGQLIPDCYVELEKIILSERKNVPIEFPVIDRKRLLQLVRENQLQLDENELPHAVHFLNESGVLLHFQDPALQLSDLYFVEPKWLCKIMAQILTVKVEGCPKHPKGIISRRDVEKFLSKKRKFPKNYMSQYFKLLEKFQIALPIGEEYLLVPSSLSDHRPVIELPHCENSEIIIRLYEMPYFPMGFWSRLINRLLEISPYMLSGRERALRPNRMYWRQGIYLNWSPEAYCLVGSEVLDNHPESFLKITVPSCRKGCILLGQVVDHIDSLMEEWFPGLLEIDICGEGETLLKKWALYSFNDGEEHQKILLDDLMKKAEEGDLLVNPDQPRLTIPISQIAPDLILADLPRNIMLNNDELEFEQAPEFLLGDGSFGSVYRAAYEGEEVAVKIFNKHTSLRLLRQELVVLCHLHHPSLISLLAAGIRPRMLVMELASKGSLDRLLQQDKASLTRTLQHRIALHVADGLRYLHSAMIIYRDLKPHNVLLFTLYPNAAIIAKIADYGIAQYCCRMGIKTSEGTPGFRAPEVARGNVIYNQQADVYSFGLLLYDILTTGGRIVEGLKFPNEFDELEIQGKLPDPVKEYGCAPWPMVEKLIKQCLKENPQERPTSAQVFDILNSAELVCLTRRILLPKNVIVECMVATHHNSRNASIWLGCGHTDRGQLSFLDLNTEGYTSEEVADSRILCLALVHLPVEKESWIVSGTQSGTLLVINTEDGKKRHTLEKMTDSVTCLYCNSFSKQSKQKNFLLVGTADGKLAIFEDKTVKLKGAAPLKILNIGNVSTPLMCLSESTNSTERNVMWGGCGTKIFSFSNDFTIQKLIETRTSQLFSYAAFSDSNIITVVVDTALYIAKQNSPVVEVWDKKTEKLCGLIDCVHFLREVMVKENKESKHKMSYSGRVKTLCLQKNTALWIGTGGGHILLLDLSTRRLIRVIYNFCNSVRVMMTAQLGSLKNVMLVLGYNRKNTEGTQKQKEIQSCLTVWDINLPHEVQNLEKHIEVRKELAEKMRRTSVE
Outline: (§1)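 Kinase selectivity panel: single-point assessment at 3 µM, n=1.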

[1] = Metabolic stability in human liver S9 fraction assessed as parent compound remaining after 60 mins; format: ADME, subcellular; conditions: read-out: Stability
LRRK2 G2019S mutant = LRRK2 G2019S mutant (Homo sapiens, UniProt Q5S007, G2019S); assay: Inhibition of recombinant human GST-tagged LRRK2 G2019S mutant catalytic domain (970 to 2527 residues) expressed in baculovirus expression system at 3 uM using LRRKtide as substrate measured after 1 hr by Alexa-fluor-647 ADP tracer-based ADAPTA assay relative to control; conditions: probe LRRKtide; outline: as §1
Chain of LRRK2 G2019S mutant (Q5S007 whole entry G2019S, the tested form may be a part): as the sequence (Q5S007 whole entry, the tested form may be a part) above, with G2019S counted along it

[2] = target: T1, Testis-specific serine/threonine-protein kinase 1 (Homo sapiens) (UniProt Q9BXA7); assay: Inhibition of recombinant human full length His-tagged TSSK1 expressed in baculovirus expression system at 3 uM by Z'-LYTE assay relative to control; outline: as §1
T1 sequence (whole entry): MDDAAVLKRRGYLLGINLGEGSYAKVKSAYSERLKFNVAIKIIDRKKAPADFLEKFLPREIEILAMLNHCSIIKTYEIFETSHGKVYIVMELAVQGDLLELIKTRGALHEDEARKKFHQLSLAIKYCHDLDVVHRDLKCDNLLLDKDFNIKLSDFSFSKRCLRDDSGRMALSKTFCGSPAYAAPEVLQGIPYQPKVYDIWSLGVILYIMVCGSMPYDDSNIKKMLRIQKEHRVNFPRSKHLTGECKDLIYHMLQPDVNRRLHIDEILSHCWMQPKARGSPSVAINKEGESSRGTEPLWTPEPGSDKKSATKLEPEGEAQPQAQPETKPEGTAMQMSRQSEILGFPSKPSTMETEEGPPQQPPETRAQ

[3] = target: Dual specificity protein kinase CLK2 (Homo sapiens, UniProt P49760); assay: Inhibition of recombinant human GST-tagged CLK2 catalytic domain (137 to 498 residues) expressed in baculovirus expression system by Z'-LYTE assay
Chain of Dual specificity protein kinase CLK2 (P49760 whole entry, the tested form may be a part): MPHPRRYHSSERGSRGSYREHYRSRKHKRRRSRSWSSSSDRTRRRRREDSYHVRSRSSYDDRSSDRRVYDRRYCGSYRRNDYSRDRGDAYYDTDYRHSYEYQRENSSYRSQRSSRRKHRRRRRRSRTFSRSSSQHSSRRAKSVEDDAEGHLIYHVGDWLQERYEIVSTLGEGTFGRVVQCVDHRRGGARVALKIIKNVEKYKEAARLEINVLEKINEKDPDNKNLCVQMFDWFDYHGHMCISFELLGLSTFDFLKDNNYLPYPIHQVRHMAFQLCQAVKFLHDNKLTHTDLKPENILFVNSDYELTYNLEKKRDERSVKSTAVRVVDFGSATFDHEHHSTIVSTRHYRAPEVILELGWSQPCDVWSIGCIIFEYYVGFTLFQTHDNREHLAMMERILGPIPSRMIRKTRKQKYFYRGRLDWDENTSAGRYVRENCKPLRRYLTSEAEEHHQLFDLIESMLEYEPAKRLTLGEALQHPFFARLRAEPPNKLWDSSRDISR

[4] = Cmax in rat at 10 mg/kg, po; format: ADME, organism-based; parameters: dose 10 mg/kg, route oral; conditions: in vivo
Outline: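 Rat oral PK at 10 mg/kg. Compound is given as a solution in CMCT (0.5% CMC/0.25% tween-80) or formulated in 5% TPGS, 10% captisol, 50 mM citrate buffer. Cmax and AUC are recorded.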

[5] = target: Leucine-rich repeat serine/threonine-protein kinase 2 (Homo sapiens, UniProt Q5S007, G2019S); assay: Inhibition of recombinant human GST-tagged LRRK2 G2019S mutant catalytic domain (970 to 2527 residues) expressed in baculovirus expression system using LRRKtide as substrate measured after 1 hr by Alexa-fluor-647 ADP tracer-based ADAPTA assay
Chain of Leucine-rich repeat serine/threonine-protein kinase 2 (Q5S007 whole entry G2019S, the tested form may be a part): as the sequence (Q5S007 whole entry, the tested form may be a part) above, with G2019S counted along it

[6] = target: Mitogen-activated protein kinase 10 (Homo sapiens, UniProt P53779); assay: Inhibition of recombinant human full length N-terminal GST-tagged JNK3 expressed in baculovirus expression system at 3 uM by Z'-LYTE assay relative to control; outline: as §1
Chain of Mitogen-activated protein kinase 10 (P53779 whole entry): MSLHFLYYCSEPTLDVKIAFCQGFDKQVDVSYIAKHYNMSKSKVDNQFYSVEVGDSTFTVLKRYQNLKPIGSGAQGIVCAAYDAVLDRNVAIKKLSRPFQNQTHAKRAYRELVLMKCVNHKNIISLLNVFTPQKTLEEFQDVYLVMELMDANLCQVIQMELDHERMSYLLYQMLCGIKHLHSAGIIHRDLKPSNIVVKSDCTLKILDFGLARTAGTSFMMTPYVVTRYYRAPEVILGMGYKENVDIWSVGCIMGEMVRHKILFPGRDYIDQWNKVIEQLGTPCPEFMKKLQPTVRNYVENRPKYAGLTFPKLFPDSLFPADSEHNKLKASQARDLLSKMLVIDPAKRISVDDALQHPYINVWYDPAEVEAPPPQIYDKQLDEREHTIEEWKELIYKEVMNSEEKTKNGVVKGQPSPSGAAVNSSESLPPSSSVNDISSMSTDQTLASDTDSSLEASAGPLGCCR

[7] = target: T2, Testis-specific serine/threonine-protein kinase 1 (Homo sapiens, UniProt Q9BXA7); assay: Inhibition of recombinant human full length His-tagged TSSK1 expressed in baculovirus expression system by Z'-LYTE assay
T2 sequence (Q9BXA7 whole entry): T1 sequence (whole entry)

[8] = target: T3, Dual specificity protein kinase TTK (Homo sapiens, UniProt P33981); assay: Inhibition of Kinase Tracer 236 binding to recombinant human full-length GST-tagged TTk expressed in baculovirus expression system measured after 1 hr by LanthaScreen Eu--kinase binding assay
T3 sequence (P33981 whole entry): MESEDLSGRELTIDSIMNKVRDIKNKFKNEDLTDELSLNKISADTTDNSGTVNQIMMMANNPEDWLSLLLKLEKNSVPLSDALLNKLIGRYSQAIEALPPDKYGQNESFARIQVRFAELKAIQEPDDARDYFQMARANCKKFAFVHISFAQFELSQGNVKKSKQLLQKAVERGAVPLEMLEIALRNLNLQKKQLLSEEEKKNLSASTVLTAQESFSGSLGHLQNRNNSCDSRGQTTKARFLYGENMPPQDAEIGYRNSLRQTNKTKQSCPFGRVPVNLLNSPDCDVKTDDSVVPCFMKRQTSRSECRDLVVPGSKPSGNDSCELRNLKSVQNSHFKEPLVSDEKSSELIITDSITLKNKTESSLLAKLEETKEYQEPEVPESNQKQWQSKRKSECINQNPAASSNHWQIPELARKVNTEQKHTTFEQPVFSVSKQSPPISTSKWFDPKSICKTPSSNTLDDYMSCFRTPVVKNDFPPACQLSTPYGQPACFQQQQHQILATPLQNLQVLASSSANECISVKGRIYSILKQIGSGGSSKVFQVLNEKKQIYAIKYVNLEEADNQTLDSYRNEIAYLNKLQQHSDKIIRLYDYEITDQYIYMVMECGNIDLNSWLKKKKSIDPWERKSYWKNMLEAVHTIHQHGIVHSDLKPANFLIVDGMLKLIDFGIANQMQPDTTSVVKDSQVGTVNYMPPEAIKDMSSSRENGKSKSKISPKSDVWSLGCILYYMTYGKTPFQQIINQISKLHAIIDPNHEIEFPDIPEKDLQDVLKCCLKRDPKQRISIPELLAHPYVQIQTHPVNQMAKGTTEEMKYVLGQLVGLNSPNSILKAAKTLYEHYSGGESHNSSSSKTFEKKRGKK

[9] = target: T3, Dual specificity protein kinase TTK; assay: Inhibition of TTK in human CAL51 cells assessed as decrease in phosphorylated TTK T686 levels after 1 hr by Western blot analysis; format: cell-based
CAL-51 [10] = assay: Induction of apoptosis in human CAL51 cells xenografted in CB17 SCID mouse assessed as activation of cleaved caspase-3 at 30 mg/kg, po measured after 1 to 48 hrs by MSD electrochemiluminescent immunoassay relative to control; format: functional
Outline: (§2)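 CB17 SCID mice bearing CAL-51 tumours of 300-500 mm3 given compound orally. At preset time points the mice were euthanised and the tumours dissected and snap-frozen in liquid nitrogen. pHH3 Ser10 or cleaved caspase measured by MSD electrochemiluminescent immunoassay kit. Data are mean ± SEM.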

CAL-51 [11] = assay: Antiproliferative activity against human CAL51 cells assessed as reduction in cell viability after 3 days by CellTiter-Glo reagent-based luminescent assay; format: functional; conditions: CAL-51, 72 h
Mus musculus = assay: Inhibition of mitosis in human CAL51 cells xenografted in CB17 SCID mouse assessed reduction in pHH3 ser10 level at 30 mg/kg, po administered as single dose measured up to 48 hrs by MSD electrochemiluminescent immunoassay; format: functional, organism-based; outline: as §2
Homo sapiens = species: Homo sapiens; assay: Selectivity ratio of IC50 for inhibition of recombinant human GST-tagged LRRK2 G2019S mutant catalytic domain (970 to 2527 residues) expressed in baculovirus expression system to IC50 for inhibition of Kinase Tracer 236 binding to recombinant human full-length GST-tagged TTk expressed in baculovirus expression system

SMILES: C[C@@H](Oc1cc(C(=O)N(C)C)ccc1Nc1nc(O[C@H]2CC[C@@](C)(O)CC2)c2c(Cl)c[nH]c2n1)C(F)(F)F
- inhibition at 1 h, 3 µM (LRRK2): > 80%
- remaining at 1 h [1]: 65%
- inhibition at 1 h, 3 µM (LRRK2 G2019S mutant): > 80%
- inhibition [2]: > 80%
- IC50 [3]: 261 pM
- Cmax [4]: 4.35 µM
- IC50 [5]: 1 pM
- inhibition [6]: > 80%
- IC50 [7]: 217 pM
- IC50 [8]: 700 pM
- IC50 [9]: 11000 pM
- Activity (CAL-51 [10]): 250%
- IC50 (CAL-51 [11]): 10000 pM
- inhibition (Mus musculus): Active
- Ratio IC50 (Homo sapiens): < 100
